A selection: hits, their analogues and other compounds. The true share with any hit is near 3.7%.
m-calpain inh = inhibitors of pig calpain II, primary screen, biochemical, fluorogenic peptide substrate, 1536-well; purified calpain II, 30 min; AID 1236, 2008; 0.37% of 220,000 active; inhibition, % at 16 µM;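 active means inhibition above about 50%, limit read from the data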
Cl transport mod = KCC2 cotransporter modulators, thallium flux, primary screen, cell-based, HEK293 KCC2, FluoZin-2 fluorescence, MLSMR. Solute carrier family 12 member 5 (Homo sapiens), Q9H2X9. KCC2 cells, thallium flux FluoZin-2 fluorescence. B-score of Tl+ flux slope (higher = more flux/activation; lower = inhibition) at 10 µM. 2.2% of 190,000 active. AID 1456, 2008;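 active means thallium flux slope and its plate-corrected score both differing from the plate sample mean at a set confidence after two filtering rounds, in either direction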;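 further: slope of fluorescence scaled to starting intensity during 10 to 20 s after thallium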
PKD1 kinase inh = inhibitors of human PKD1 kinase, biochemical, fluorescence polarization. Serine/threonine-protein kinase D1 (Homo sapiens), Q15139. PKD1 kinase fluorescence polarization assay. inhibition, % (test concentration not listed). 0.056% of 200,000 active; in the data active means inhibition above about 50%
MDM2 E3 inh = MDM2-luciferase reporter signal enhancers, primary screen, MDM2 E3 ligase inhibitor project, cell-based, luminescence, 1536-well. E3 ubiquitin-protein ligase Mdm2 (Homo sapiens), Q00987. cell-based MDM2 ubiquitination luciferase reporter, 2 h; 0 = plate control, 100 = twice control, blank-subtracted. signal enhancement, % at 5 µM. 0.11% of 210,000 active. AID 1230, 2008;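 active means signal enhancement of 30% or more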;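 further: luminescence tracks abundance of the self-degrading MDM2-luciferase fusion protein; higher signal means inhibition of MDM2 E3 ligase activity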
Target sequence (Q00987 whole entry, looked up, the tested form may be a part): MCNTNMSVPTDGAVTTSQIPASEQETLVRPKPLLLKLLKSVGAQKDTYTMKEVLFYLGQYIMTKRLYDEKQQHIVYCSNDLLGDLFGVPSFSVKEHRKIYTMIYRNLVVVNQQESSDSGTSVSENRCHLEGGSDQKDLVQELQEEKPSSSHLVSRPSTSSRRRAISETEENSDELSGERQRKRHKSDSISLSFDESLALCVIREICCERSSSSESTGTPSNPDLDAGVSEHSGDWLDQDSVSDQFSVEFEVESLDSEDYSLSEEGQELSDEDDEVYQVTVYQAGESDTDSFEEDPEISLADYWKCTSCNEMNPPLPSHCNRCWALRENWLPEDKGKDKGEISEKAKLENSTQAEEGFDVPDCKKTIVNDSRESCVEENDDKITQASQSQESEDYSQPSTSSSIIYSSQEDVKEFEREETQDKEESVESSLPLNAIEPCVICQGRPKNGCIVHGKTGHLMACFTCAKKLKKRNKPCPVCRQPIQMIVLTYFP
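System: stable MDM2–luciferase fusion reporter cells / Input: 2000 cells seeded into each well / Schedule: 4 h settle plus 2 h compound, 37 °C / Compound: single-point 5 µM / Buffer or medium: cells held in DMEM / Benchmarks: control and blank well means / Evaluation: percent signal gain over controls, blank-subtracted / Measured by: luciferase luminescence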
Arbovirus anti = antivirals against arbovirus infection, primary screen, cell-based, full library, 10K replicate subset. arbovirus infection cell-based antiviral screen. inhibition, % at 10 µM. 0.37% of 200,000 active; in the data active means inhibition above about 30%
ROMK primary = ROMK potassium channel modulators, primary screen, cell-based, thallium flux, MLSMR library | ATP-sensitive inward rectifier potassium channel 1 (Homo sapiens), P48048 | Tet-inducible ROMK, thallium flux fluorescence; actives lie on both sides | B-score at 10 µM | 2% of 130,000 active | AID 1918, 2009;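 active means signal ratio slope over the read window, or its plate-corrected B-score, at least 3 SD from the plate mean, either direction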;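 further: B-score of the F/F0 ratio slope over 7 to 12 s after thallium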
ROMK hit retest = ROMK channel modulator hit retest, confirmation, cell-based, thallium flux, duplicate, resupplied hits. AID 1917, 2009. fluorescence ratio; stronger effect = lower value. normalized thallium flux (F/F0 slope) at 10 µM. shares compounds with ROMK primary. 54% of 3,000 active;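 active means Flux at 10 µM at least 3 SD below or above vehicle control mean in one or both replicates; inconclusive means no clear call, values can overlap the other calls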
Large screens that a line does not name were inactive (follow-up assays come after a bar, where shown).

CCN(CC)CC(=O)N1c2ccccc2CCc2ccc(NC(=O)c3cc(OC)c(OC)c(OC)c3)cc21	none (no result: PKD1 kinase inh, Arbovirus anti)
CCCSC1=C(C#N)C2(CCCCC2)C(C#N)=C(N)N1	none
Cc1cccn2cc(-c3ccccc3)nc12	none (no result: Cl transport mod, ROMK primary)
CSc1ccc(/C=C(\C#N)C(=O)NC2CCCCC2)cc1	ROMK primary -2.5 | ROMK hit retest 0.054
N#Cc1cccc(C(c2nnnn2CCc2ccccc2)N2CCN(C3CCCCC3)CC2)c1 (stereo unspecified)	ROMK primary -3.1 (no result: Cl transport mod) | ROMK hit retest 0.058
CCc1sc(NC(C)=O)nc1-c1ccccc1	none
CN(C)N1C(=O)CC(NNC(=O)c2ccncc2)C1=O (stereo unspecified)	none (no result: ROMK primary)
COc1ccc(/C=C/C(=O)Nc2ccc(OC)nc2)cc1	none
O=C(CC1C(=O)NCCN1C/C=C/c1ccccc1)NCCCC1CCCC1 (stereo unspecified)	none
COc1ccc(S(=O)(=O)N2CCOCC2)cc1C(C)C	none (no result: ROMK primary)
COCCCn1c(=NC(=O)c2ccncc2)c(C#N)cc2c(=O)n3cccc(C)c3nc21	none (no result: ROMK primary) | ROMK hit retest 0.06
O=C(NC1=NCCS1)NC12CC3CC(CC(C3)C1)C2	none (no result: ROMK primary) | ROMK hit retest 0.066
Cn1nc(C(F)(F)F)c(C#N)c1N1CCN(c2ccccc2)CC1	ROMK primary -3.1 | ROMK hit retest 0.063
Cc1ccc(C(=O)N2CCN(S(=O)(=O)c3ccccc3)CC2)cc1	ROMK primary 2.7 | ROMK hit retest inconclusive
COCCOC(=O)C1=C(C)OC(N)=C(C#N)C1c1ccc2c(c1)OCO2 (stereo unspecified)	none
CC(C)(C)OC(=O)C(Cc1ccc(OC(C)(C)C)cc1)NC(=O)CNC(=O)OCc1ccccc1 (stereo unspecified)	ROMK primary -2.2 | ROMK hit retest 0.058
Cc1ccccc1NC(=O)OCc1cn(-c2ccc(Cl)cc2)nn1	none (no result: ROMK primary)
COc1ccccc1NC(=O)CNC(=O)c1ccccc1	none (no result: ROMK primary)
COc1ccc(OCCNc2cc(N3CCCCC3)ccc2[N+](=O)[O-])cc1	none (no result: ROMK primary)
C=CCn1c(=O)/c(=C/c2ccc(O)cc2)s/c1=C(/C#N)c1nnc2n1CCCCC2	ROMK primary -1.1 (no result: Cl transport mod, MDM2 E3 inh) | ROMK hit retest 0.053
O=C(O)c1cc(C(=O)O)cc(-c2ccc(/C=c3/sc4nc5ccccc5n4c3=O)o2)c1	none
NNc1nc2c(F)cccc2s1	none (no result: ROMK primary)
C/C(=N\NC(=O)c1ccccc1)c1ccccc1Br	none
CC(Nc1n[nH]c(=O)[nH]c1=O)C(=O)N/N=C/c1cccs1 (stereo unspecified)	none
O=C(C1=C[C@@H]2[C@H]3C(=O)N(c4cccc(Cl)c4)C(=O)[C@H]3[C@@H](C(=O)c3ccc(Cl)cc3)N2C=C1)c1ccccc1	none (no result: ROMK primary)
O=C(COC(=O)CC1CC2CCC1C2)Nc1ccc(F)cc1 (stereo unspecified)	none
COc1ccc(C(=O)Nc2cc(C(C)=O)c(/C=C/N(C)C)oc2=O)cc1	none (no result: ROMK primary) | ROMK hit retest 0.037
Cc1cccc(-c2cc(C(=O)Nc3ccc4c(c3)OCCO4)c3ccccc3n2)c1	none (no result: ROMK primary)
COC(=O)c1[nH]c2ccc(Cl)cc2c1NC(=O)C1CC1	none (no result: Cl transport mod, ROMK primary) | ROMK hit retest inactive
O=C1NC(=Nc2ccc3ccccc3c2)S/C1=C/c1ccco1	ROMK primary 2.6 | ROMK hit retest inactive
CCOc1ccc(-n2ccnc2SCC(=O)Nc2cc(C)on2)cc1	none
COc1cc(C(=O)N(Cc2ccc(F)cc2)C2CCS(=O)(=O)C2)cc(OC)c1OC (stereo unspecified)	none (no result: ROMK primary)
CCOC(=O)N1CCN(CC(=O)Nc2cc(OC)c(OC)cc2C#N)CC1	none
CC(C)(C)NC(=O)C(c1ccccc1F)N(Cc1ccco1)C(=O)c1csnn1 (stereo unspecified)	none (no result: Cl transport mod)
CC(C)C(=O)N1CCC(c2nc(-c3ccc(S(=O)(=O)N4CCN(C)CC4)cc3)no2)CC1	none | ROMK hit retest inactive
